Laboratory results as given in ChEMBL document CHEMBL3046508, “Factors affecting the production of Trichoderma harzianum secondary metabolites during the interaction with different plant pathogens” (2009).
Activity calls are given as the source filed them. No cut-off for these calls is given here.

Tests used:
[1] = system: Plenodomus lingam; assay: Antifungal activity against Leptosphaeria maculans isolate UWA P11 assessed as growth inhibition at 1 to 100 ug/plug; format: functional
[2] = system: Phytophthora cinnamomi; assay: Antifungal activity against Phytophthora cinnamomi assessed as growth inhibition at 1 to 100 ug/plug; format: functional
[3] = system: Plenodomus lingam; assay: Antifungal activity against Leptosphaeria maculans isolate UWA P11 assessed as growth inhibition at 100 ug/plug; format: functional, organism-based
In short: (§1)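 Plugs cut from actively growing colony margins (L. maculans UWA P11 grown on V8 agar; B. cinerea and P. cinnamomi kept on PDA) were placed centrally on one-fifth strength PDA plates. Purified compound dissolved in filter-sterilized EtOAc was applied on top of each plug and the solvent evaporated; a solvent-only control was included. Colony diameter (mm) was measured daily. Three replicates per treatment; experiment run twice.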

[4] = system: Phytophthora cinnamomi; assay: Antifungal activity against Phytophthora cinnamomi assessed as growth inhibition at 100 ug/plug; format: functional, organism-based; in short: as §1
[5] = system: Plenodomus lingam; assay: Antifungal activity against Leptosphaeria maculans isolate UWA P11 assessed as growth inhibition at 0.01 to 200 ug/plug; format: functional, organism-based; in short: as §1
[6] = system: Botrytis cinerea; assay: Antifungal activity against Botryotinia fuckeliana assessed as growth inhibition at 0.01 to 200 ug/plug; format: functional, organism-based; in short: as §1
[7] = system: Phytophthora cinnamomi; assay: Antifungal activity against Phytophthora cinnamomi assessed as growth inhibition at 0.01 to 200 ug/plug; format: functional, organism-based; in short: as §1
[8] = system: Phytophthora cinnamomi; assay: Antifungal activity against Phytophthora cinnamomi assessed as growth inhibition at 1 to 10 ug/plug; format: functional, organism-based; in short: as §1
[9] = system: Botrytis cinerea; assay: Antifungal activity against Botryotinia fuckeliana assessed as growth inhibition at 1 to 10 ug/plug; format: functional, organism-based; in short: as §1
[10] = system: Botrytis cinerea; assay: Antifungal activity against Botryotinia fuckeliana assessed as growth inhibition at 200 ug/plug; format: functional; in short: as §1
[11] = system: Phytophthora cinnamomi; assay: Antifungal activity against Phytophthora cinnamomi assessed as growth inhibition at 200 ug/plug; format: functional; in short: as §1
[12] = system: Plenodomus lingam; assay: Antifungal activity against Leptosphaeria maculans isolate UWA P11 assessed as growth inhibition at 200 ug/plug; format: functional; in short: as §1

SMILES: C/C=C/CC(C)C(=O)c1c(O)c(OC)c(OC)[nH]c1=O (stereo not given) [HARZIANOPYRIDONE]
- growth inhibition (GI) [1]: 100%
- growth inhibition (GI) [2]: 100%

SMILES: C/C=C/C=C/CC1=C(CC(C)=O)C(=O)OC1
- growth inhibition (GI) [3]: Active
- growth inhibition (GI) [4]: Active

SMILES: Cc1cc(O)c2c(c1)C(=O)c1cccc(O)c1C2=O
- growth inhibition (GI) [5]: inactive
- growth inhibition (GI) [6]: inactive
- growth inhibition (GI) [7]: inactive

SMILES: C/C=C/C=C/C1=CC2=CC(=O)[C@](C)(OC(=O)[C@H](C)O)C(=O)C2=CO1
- growth inhibition (GI) [8]: Active
- growth inhibition (GI) [9]: Active

SMILES: Cc1cc(O)c2c(c1)C(=O)c1ccccc1C2=O
- growth inhibition (GI) [5]: inactive
- growth inhibition (GI) [6]: inactive
- growth inhibition (GI) [7]: inactive

SMILES: C/C=C/C=C/CC1=C(CC(C)O)C(=O)OC1 (stereo not given) [HARZIANOLIDE]
- growth inhibition (GI) [10]: <25%
- growth inhibition (GI) [11]: <25%
- growth inhibition (GI) [12]: <25%
